Experimental data reported in ChEMBL document CHEMBL5385968 (RSC Med Chem, 2024).
The source made the active and inactive calls. No cut-off for these calls is given here.

Experiments:
[1] = Cytotoxicity against CD-1 mouse bone marrow leucocytes assessed as reduction in cell viability at 25 uM incubated for 90 mins by CellTiter-Glo Luminescent assay; assay type: toxicity, cell-based; details: leucocyte
Method in brief: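 CD-1 mouse bone marrow leukocytes at 10^4 cells/well were exposed to compounds up to 25 μM (highest tested; final DMSO 1%) for 90 min at 37 °C, 5% CO2. Viability was read by CellTiter-Glo luminescence. IC50 values are mean ± SD of three independent experiments.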

[2] = target: T1, Neutrophil elastase (Homo sapiens) (UniProt P08246); test: Inhibition of human neutrophil elastase using N-methylsuccinyl-Ala-Ala-Pro-Val-7-amino-4-methylcoumarin as substrate at 50 uM measured every 30 secs for 10 mins by fluorescence based analysis
T1 sequence (whole entry): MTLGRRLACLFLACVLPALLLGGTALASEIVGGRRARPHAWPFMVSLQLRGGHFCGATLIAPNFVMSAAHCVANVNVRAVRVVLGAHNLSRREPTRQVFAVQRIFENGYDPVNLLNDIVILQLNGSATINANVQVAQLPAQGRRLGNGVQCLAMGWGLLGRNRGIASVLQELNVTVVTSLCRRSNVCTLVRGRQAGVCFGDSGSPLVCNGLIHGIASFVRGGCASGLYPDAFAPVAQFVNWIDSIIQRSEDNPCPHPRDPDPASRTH

[3] = tested on: Leucocyte; test: Antiradical activity against PMA-stimulated BALB/c mouse bone marrow leucocytes assessed as inhibition of ROS production at 50 uM measured for 60 mins by chemiluminescence based analysis; assay type: functional, cell-based
Method in brief: (§1)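 BALB/c mouse bone marrow leukocytes were suspended at 10^6 cells/ml in HBSS with Ca2+/Mg2+ and 40 μM L-012. Compounds were added in HBSS+ (final DMSO 1%), tested up to a highest concentration of 50 μM. Cells were stimulated with 200 nM PMA, and chemiluminescence was read every 2 min for 60 min at 37 °C. IC50 came from % inhibition of the 60-min integrated signal versus log concentration (5–7 concentrations, nonlinear regression). Values are mean ± SD, n=3.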

[4] = Antiradical activity against PMA-stimulated BALB/c mouse bone marrow leucocytes assessed as inhibition of ROS production measured for 60 mins by chemiluminescence based analysis; assay type: functional, cell-based; details: Leucocyte, 1 h
Method in brief: as §1, with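 “°C.” for “°C. IC50 came from % inhibition of the 60-min integrated signal versus log concentration (5–7 concentrations, nonlinear regression).”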

Structure (SMILES) | Activity [1] | inhibition [2] | also measured
CC(C)(C)C(=O)Oc1ccc(S(=O)(=O)Nc2ccccc2C(=O)NCC(=O)O)cc1 | Non-Toxic | – | –
O=C(c1ccsc1)n1[se]c2ccccc2c1=O | Non-Toxic | inactive | –
O=c1c2ccccc2[se]n1-c1ccccc1 | – | inactive | –
CCOC(=O)CC(=O)n1[se]c2ccccc2c1=O | – | inactive | –
O=C(NC1CC1)c1ccc(-n2[se]c3ccccc3c2=O)cc1 | – | inactive | –
CCCCCC(=O)n1[se]c2ccccc2c1=O | Non-Toxic | – | inhibition [3]: inactive
Cc1cccc(NC(=O)c2ccc(-n3[se]c4ccccc4c3=O)cc2)c1 | Non-Toxic | inactive | inhibition [3]: inactive
Cc1cccc(C(=O)n2[se]c3ccccc3c2=O)c1 | Non-Toxic | – | –
O=C(C1CC1)n1[se]c2ccccc2c1=O | – | – | IC50 [4]: 50 nM
CCOC(=O)c1ccc(-n2[se]c3ccccc3c2=O)cc1 | Non-Toxic | inactive | –
CC(C)(C)C(=O)Oc1ccc(S(=O)(=O)n2[se]c3ccccc3c2=O)cc1 | Non-Toxic | – | –
O=C(NC1CC1)n1[se]c2ccccc2c1=O | – | inactive | –
CCOC(=O)n1[se]c2ccccc2c1=O | – | inactive | –
